# Test results as given in publication PMC3838204 (Journal of the American Chemical Society, 2013).
# Assay: Hydrolysis of peptide-thioester
# Format: physicochemical
# In short: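 The Asp peptide-thioester (~2 mM) was incubated with Cys-peptide (~2.4 mM) in helium-purged buffer: 6 M Gu·HCl, 200 mM Na2HPO4, 10 mM TCEP·HCl, 20 mM MPAA, pH 7.0, RT, 18–24 h. Monitoring was by LC-MS and RP-HPLC (210 nm). Control omitted Cys-peptide and MPAA, at pH 6.8 for 19 h. The thioester was also examined after HF deprotection/cleavage.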
Substance,hydrolysis of the peptide-thioester after HF deprotection and cleavage (after HF deprotection and cleavage),"hydrolyzed product formed from the peptide-thioester (control in absence of the Cys-peptide and without added MPAA, 19 h, pH 6.8)","hydrolysis of the peptide-thioester during the ligation reaction (ligation conditions: 6 M guanidine hydrochloride, 200 mM Na2HPO4, 10 mM TCEP, 20 mM MPAA, pH 7.0, RT, 18–24 hours, LC-MS)","hydrolysis of the thioester, control (control in absence of the Cys-peptide and without added MPAA)"
LYRAD-^αCOSR`,no hydrolysis,about 30%,nor was significant hydrolysis,–
LYRAX-^αCOSR` [−Glu-α-thioester],–,–,–,no significant hydrolysis
